# Source: PubChem (The Scripps Research Institute Molecular Screening Center)
# ABHD4 inh: ABHD4 (mouse) inhibition, primary FP screen. Q8VD66. purified mABHD4, FP-Rh probe fluorescence polarization. inhibition, % at 8.92 µM. actives 0.54% (n = 370,000);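 active = inhibition exceeding the mean over every tested compound plus 3 SD, cut at about 30% in these data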;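 also: 0% = plate median of compound wells and 100% = S159A mutant with DMSO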
#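 Assay system: wild-type mouse ABHD4 protein; compound: single nominal dose of 8.92 µM, 0.89% DMSO final; schedule: 45 min + 60 min at 25 °C; measured by: FP readout, ex 525 nm / em 598 nm; evaluation: % inhibition of FP-Rh probe binding versus controls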
# TCR-CD3 inh: blocks the human TCR-CD3 interaction. TAMRA-labeled TCR probe fluorescence, biochemical. inhibition, % at 9.4 µM. actives 0.37% (n = 360,000). AID 651800; in the data active = inhibition above about 19%;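 also: recombinant mutant TCR 2C K166C tagged with TAMRA read by polarization; 0% = receptor in buffer alone and 100% = receptor with positive control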
# DAGLB inhibitor: blocks human DAGLB lipase activity. inhibition, % at 5.17 µM. HEK293T DAGLB membrane lysate, EnzChek fluorogenic substrate. actives 0.059% (n = 340,000). AID 504411. Q8NCG7; in the data active = inhibition above about 34%;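 also: 0% = enzyme with vehicle and 100% = wells lacking enzyme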
# SIAE primary: inhibitors of human sialic acid acetylesterase SIAE. SIAE FP-Rh probe binding, fluorescence polarization. Q9HAT2. actives 0.69% (n = 370,000). inhibition, % at 9.66 µM;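 active = inhibition above a cutoff: mean of compounds within the control limits plus 3 SD of those, cut at about 17% in these data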;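 also: 0% = plate median of compound wells and 100% = probe without SIAE protein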
# Target sequence (Q9HAT2 whole entry, looked up): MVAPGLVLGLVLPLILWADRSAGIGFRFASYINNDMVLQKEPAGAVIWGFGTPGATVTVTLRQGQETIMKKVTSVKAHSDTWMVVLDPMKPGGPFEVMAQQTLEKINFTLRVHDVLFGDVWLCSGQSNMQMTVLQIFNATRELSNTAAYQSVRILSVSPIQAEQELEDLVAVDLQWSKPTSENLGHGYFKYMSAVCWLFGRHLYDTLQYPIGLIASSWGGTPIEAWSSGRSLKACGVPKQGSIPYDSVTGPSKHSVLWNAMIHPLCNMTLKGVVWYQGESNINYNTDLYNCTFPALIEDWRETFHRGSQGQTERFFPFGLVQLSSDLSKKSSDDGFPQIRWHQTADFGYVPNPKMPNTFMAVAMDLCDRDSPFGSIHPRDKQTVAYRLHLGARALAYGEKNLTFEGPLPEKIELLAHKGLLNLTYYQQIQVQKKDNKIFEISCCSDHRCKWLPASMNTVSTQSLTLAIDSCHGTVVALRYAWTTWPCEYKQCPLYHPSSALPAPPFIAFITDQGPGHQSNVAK
# HTRA1 inh: blocks human HTRA1 serine peptidase; Q92743; recombinant HTRA1, FP-rhodamine activity-based probe, fluorescence polarization; actives 0.5% (n = 340,000); inhibition, % at 5.96 µM; AID 504803; in the data active = inhibition above about 36%;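 also: 0% = enzyme with DMSO and 100% = wells lacking enzyme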
# ABHD4 confirm: ABHD4 (mouse) inhibition, FP confirmation; shares compounds with ABHD4 inh; purified mABHD4, FP-Rh probe fluorescence polarization; inhibition, % at 8.92 µM; actives 55% (n = 1,800);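 active = mean inhibition across replicates above the hit cutoff set in the primary screen, cut at about 30% in these data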;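 also: 0% = wild-type ABHD4 with DMSO and 100% = catalytically dead S159A mutant with DMSO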
# Active calls of the source: *; nt = no result given. Sampled rows, rich in hits. Any-hit rate of the full collection: about 1.6%.
SMILES,ABHD4 inh,TCR-CD3 inh,DAGLB inhibitor,SIAE primary,HTRA1 inh,ABHD4 confirm
O=C(O)C1CCN(S(=O)(=O)c2ccc3[nH]ccc3c2)CC1,29.7*,-0.2,-0.4,-0.2,1.5,29.2
C/C=C/COC(=O)c1[nH]c2c(c1C)C(=O)CC(c1ccco1)C2 (stereo not drawn),31.9*,-2.1,1.4,3.4,-10.3,-14.3
O=c1[nH][nH]c2c([N+](=O)[O-])ccc(F)c12,36.3*,13.3,nt,0.0,nt,33.7*
F[B-](F)(F)COc1ccccc1,68.5*,-0.8,-3.7,2.8,-3.2,35.5*
Nc1ccn([C@@H]2O[C@H](C(=O)N[C@H](Cc3ccccc3)C(=O)NCC(F)(F)F)[C@@H](O)[C@H]2O)c(=O)n1,-1.5,0.8,nt,4.1,nt,nt
COc1ccccc1CNc1nc(NCc2ccc(C(C)C)cc2)c2sccc2n1,35.6*,2.6,nt,10.2,nt,33.6*
CCN(C(=S)NC(=O)C1CC1)c1ccccc1,9.8,1.6,-1.2,14.8,1.5,nt
Oc1ccc(NC(=S)Nc2ccccc2)cc1,42.4*,8.3,-1.1,7.6,5.4,-7.1
CN(C(=S)NC(=O)C1CC1)c1ccc(O)cc1,30.2*,-0.3,-2.0,2.9,6.4,-2.4
CC(=O)c1cc(-c2ccccc2)c(=O)n2c1CCC2,3.0,nt,nt,0.3,nt,nt
CC(=O)NC(C)c1cc(Cl)c2ccccc2c1O (stereo not drawn),0.2,2.1,0.8,5.8,-0.7,nt
Cc1cccc(Nc2cc(C)c3c(O)cccc3n2)c1C,29.5*,-5.3,1.4,8.5,8.8,42.4*
CC1CC(C)C(=O)C(C(CC2CC(=O)NC(=O)C2)OC(=O)CC(=O)c2ccccc2)C1 (stereo not drawn),60.0*,1.2,1.3,0.0,2.1,15.1
COc1ccc2c(c1)Sc1ccccc1N2,40.5*,-0.7,1.5,1.0,19.5,20.5
CC(=O)Nc1nc(C)c(-c2csc(Nc3cccc([N+](=O)[O-])c3)n2)s1,21.6,3.4,3.0,-8.6,2.9,nt
Cc1nc(CNS(=O)(=O)c2cccc(F)c2)cs1,0.9,-2.6,0.3,-1.2,-0.4,nt
CCOc1ccc(NC(=O)NNC(=O)COc2ccc3ccccc3c2)cc1,2.5,-5.4,3.2,-1.7,1.2,nt
CCN(CC(=O)Nc1ccc2c(c1)OCCO2)CC(=O)Nc1ccccc1C(F)(F)F,31.6*,-1.8,-0.6,5.0,3.4,7.0
COc1ccccc1NS(=O)(=O)c1cc(N)ccc1N1CCCC1,27.6,5.0,3.7,14.2,9.7,nt
CC(=O)N1CCN(c2ccc(NCc3ccc(Br)o3)cc2)CC1,37.6*,3.3,7.4,12.3,29.1,17.7
Cc1cc(-c2ccc3c(c2)COc2c4ccccc4nn2-3)on1,30.8*,5.5,-0.4,-2.5,-1.1,-2.3
Brc1ccc(-c2csc(N3CCNCC3)n2)cc1,60.8*,nt,nt,2.0,nt,75.3*
COc1ccc(Cn2cc(CN3[C@H](C)COc4cc(Br)ccc4S3(=O)=O)nn2)cc1,3.2,nt,nt,-2.3,nt,nt
COc1ccccc1-c1nnc(Nc2nc3c(OC)cccc3s2)o1,5.2,-6.0,11.7,-2.4,5.4,nt
Oc1cccc2c(NC(=S)Nc3ccc(OC(F)F)cc3)cccc12,33.5*,-3.0,-0.1,13.5,16.0,11.0
SMILES,ABHD4 inh,TCR-CD3 inh,DAGLB inhibitor,SIAE primary,HTRA1 inh,ABHD4 confirm
CN(C)c1ccc(N=Nc2ccccc2C(=O)OCC(=O)NC2CCCC2)cc1,17.8,1.8,33.1,5.7,23.0,nt
Cc1ccc(/C=C(\CCC(=O)O)c2nc3ccccc3s2)cc1[N+](=O)[O-],-27.6,-7.3,3.5,-18.4,-18.1,nt
Oc1ccc(C=Nc2cccc3ccccc23)c(O)c1,30.3*,2.5,1.9,3.3,19.0,10.4
CC(C)(C)c1ccc(-c2cc(NC(=O)Cc3c[nH]c4ccccc34)ccc2Nc2cccnc2)cc1,40.7*,-3.9,nt,10.8,nt,54.6*
CC1(C)CC(=O)C=C(c2ccc(COC(=O)c3ccc(Br)cc3)cc2)C1=O,0.2,-3.9,nt,6.3,nt,nt
c1coc(-c2nc3c4ccccc4ccn3c2Cc2ccsc2)c1,3.4,4.2,nt,-4.3,nt,nt
Cc1ccccc1Nc1c(-c2ccccn2)nc2ccccn12,12.2,1.7,1.8,9.6,8.1,nt
Oc1ccccc1Nc1nc(NCC2CCCO2)c2ccccc2n1 (stereo not drawn),4.4,-2.7,3.8,2.1,-10.9,nt
COc1ccc(CN2CCN(Cc3c[nH]c4ccccc34)CC2)c(OC)c1,33.1*,-2.5,-1.9,7.0,3.4,6.6
CN1CC=C2C(C#N)=C(N)C(C#N)(C#N)[C@H](c3cccc(Cl)c3)C2C1 (stereo partly drawn),31.1*,4.5,-1.4,7.8,22.2,-2.4
COc1ccc(CCNC(=O)CC2C(=O)NCCN2CC(C)(C)C)cc1 (stereo not drawn),0.3,5.1,1.4,4.0,1.5,nt
COc1ccc(S(=O)(=O)N(C(=O)c2ccco2)c2cc3sc(=O)oc3c3ccccc23)cc1,53.9*,2.7,-0.5,-52.8,21.7,30.5*
O=C(N1CCc2ccccc2C1)n1cc(C(O)(c2ccccc2)c2ccccc2)nn1,85.9*,nt,nt,-10.4,nt,69.0*
C[C@@H]1CN(c2ccc(N3CCN(C(=O)OC(C)(C)C)C[C@@H]3C)cc2C#N)C[C@H](C)O1,-5.9,6.0,nt,-0.4,nt,nt
CC1=CC2(O)OCCN(CCO)C2=CC1=O (stereo not drawn),30.2*,9.9,2.1,-0.1,11.0,6.3
CC(OC(=O)c1ccc(NC(=O)CC#N)cc1)C(=O)Nc1ccc2c(c1)OCCO2 (stereo not drawn),-62.7,1.8,-0.6,-34.4,-23.5,nt
Oc1ccc(Cl)cc1Nc1nc(NCC2CCCO2)c2ccccc2n1 (stereo not drawn),35.4*,5.5,0.4,3.4,6.0,31.0*
CCN(CC)S(=O)(=O)c1ccc(N2CCCC2)c(C(=O)OCC(=O)N2CCCC2)c1,4.3,10.1,-1.4,-2.1,3.5,nt
CCN=c1scc(C)n1/N=C/c1cc(Br)c(O)c(Br)c1,55.1*,2.9,26.2,11.9,27.3,66.1*
O=C(C(=O)N1CCC(CNS(=O)(=O)c2cccc(C(F)(F)F)c2)CC1)c1cc2ccccc2o1,-4.2,-1.4,nt,-7.3,nt,nt
COC(=O)[C@H](CC(C)C)N(CCc1cn(Cc2ccc(C)cc2)nn1)S(=O)(=O)c1ccc(F)cc1Br,-2.0,nt,nt,0.8,nt,nt
